One may read the IC50 as the midpoint of a concentration-inhibition curve.

For 13 compounds, viability and IC50 results are on record in ChEMBL document CHEMBL1138546, “Synthesis and antimalarial activity of hydroxyethylpiperazine derivatives” (Eur J Med Chem, 2009).

The nature of data set [1]: Cytotoxicity against mouse J774 cells assessed as cell viability at 100 ug/ml after 24 hrs by MTT assay. Type of data set: cell-based. The note with it: read-out: Activity. In a few lines: (§1)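 Murine J774 monocyte/macrophages seeded at 2×10^6 cells/well, left 1 h at 37 °C, 5% CO2 in RPMI 1640 with 10% fetal bovine serum, 2 mM L-glutamine, 25 µg/ml gentamicin, pH 7.4. Adherent cells exposed to compounds (0.1–100 µg/ml) for 20 h, then MTT (5 mg/ml) added for 4 h. Formazan dissolved in DMSO, absorbance read at 540 nm. Result given as percent viability.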
(In general: Tetrazolium assays rely on reduction of a dye to a coloured formazan, in cell work by metabolically active cells.)

A short description of data set [2]: Cytotoxicity against mouse J774 cells assessed as cell viability at 1 ug/ml after 24 hrs by MTT assay. Type of data set: cell-based. To be noted: read-out: Activity. In a few lines:
as §1

Data set [3] is described as follows: Cytotoxicity against mouse J774 cells assessed as cell viability at 0.1 ug/ml after 24 hrs by MTT assay. Type of data set: cell-based. The note with it: read-out: Activity. In a few lines: as §1
In another data set the test system is Plasmodium falciparum. As to the kind of experiment: Antimalarial activity after 24 hrs against chloroquine-resistant Plasmodium falciparum W2 by [3H]hypoxanthine uptake. Type of data set: functional, organism-based. In a few lines:
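P. falciparum cultured in human O+ erythrocytes, 5% hematocrit, RPMI 1640 plus 10% human plasma. Sorbitol-synchronized trophozoites set at 2% parasitaemia, 2.5% hematocrit with ethanol-dissolved compounds at various concentrations in hypoxanthine-free RPMI 1640; chloroquine reference in each run. Growth read by [³H]-hypoxanthine incorporation; IC50 versus drug-free controls from curve fitting of dose-response data.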

Data set [4] is described as follows: Cytotoxicity against mouse J774 cells assessed as cell viability at 10 ug/ml after 24 hrs by MTT assay. It counts as cell-based. The note with it: read-out: Activity. The method in brief: as §1

Values after ≈ are worked out from the molar mass of the structure shown.

On to `CC(C)(C)OC(=O)N[C@@H](Cc1ccccc1)[C@H](O)CN1CCN(Cc2ccccc2)CC1`, for which, in data set [1], the viability at 24 h, 100 ug/ml was found to be 100%. Besides, in data set [2], the viability at 24 h, 1 ug/ml was 100%. The viability at 24 h, 0.1 ug/ml in data set [3] came to 95%. For the same compound, the IC50 with Plasmodium falciparum worked out at 14.9 µg/mL (≈ 33.9 µM). Moreover, the viability at 24 h, 10 ug/ml in data set [4] stood at 100%.

As for `COc1ccc(CN2CCN(C[C@@H](O)[C@H](Cc3ccccc3)NC(=O)OC(C)(C)C)CC2)cc1`, the viability at 24 h, 100 ug/ml in data set [1] turned out to be 85%. For the same compound, the viability at 24 h, 1 ug/ml in data set [2] amounted to 100%. For the same compound, in data set [3], the viability at 24 h, 0.1 ug/ml was determined as 100%. In the data set on Plasmodium falciparum, this compound showed an IC50 of 6.2 µg/mL (≈ 13.2 µM). Also, the viability at 24 h, 10 ug/ml in data set [4] was 100%.

In the case of `CC(C)(C)OC(=O)N[C@@H](Cc1ccccc1)[C@H](O)CN1CCNCC1`, in data set [1], the viability at 24 h, 100 ug/ml was found to be 65%. Besides, in data set [2], the viability at 24 h, 1 ug/ml was determined as 100%. For the same compound, the viability at 24 h, 0.1 ug/ml in data set [3] turned out to be 100%. Besides, the IC50 in the data set on Plasmodium falciparum is > 50 µg/mL. Also, the viability at 24 h, 10 ug/ml in data set [4] was determined as 100%.

For the compound `CC(C)(C)OC(=O)N[C@@H](Cc1ccccc1)[C@H](O)CN1CCN(Cc2ccc([N+](=O)[O-])cc2)CC1`, the viability at 24 h, 100 ug/ml in data set [1] stood at 81%. The viability at 24 h, 1 ug/ml in data set [2] came out at 100%. Besides, in data set [3], the viability at 24 h, 0.1 ug/ml is 100%. The compound also had an IC50 with Plasmodium falciparum of 23.5 µg/mL (≈ 48.5 µM). Also, the viability at 24 h, 10 ug/ml in data set [4] is 98%.

For the compound `CC(C)(C)OC(=O)N[C@@H](Cc1ccccc1)[C@H](O)CN1CCN(Cc2ccc(F)cc2)CC1`, the viability at 24 h, 100 ug/ml in data set [1] is 90%. Also, the viability at 24 h, 1 ug/ml in data set [2] turned out to be 100%. Also, the viability at 24 h, 0.1 ug/ml in data set [3] is 100%. This compound also registered an IC50 in the data set on Plasmodium falciparum of 7.5 µg/mL (≈ 16.4 µM). Further, the viability at 24 h, 10 ug/ml in data set [4] worked out at 99%.

As for `CC(C)(C)OC(=O)N[C@@H](Cc1ccccc1)[C@H](O)CN1CCN(Cc2ccc(Cl)cc2)CC1`, the viability at 24 h, 100 ug/ml in data set [1] was 88%. In data set [2], the viability at 24 h, 1 ug/ml amounted to 100%. Moreover, the viability at 24 h, 0.1 ug/ml in data set [3] was 100%. In addition, in the data set on Plasmodium falciparum, half-maximal inhibition (IC50) required 7.7 µg/mL (≈ 16.2 µM). Further, the viability at 24 h, 10 ug/ml in data set [4] was 100%.

Take `CN1CCN(C[C@@H](O)[C@H](Cc2ccccc2)NC(=O)OC(C)(C)C)CC1`: in data set [1], the viability at 24 h, 100 ug/ml came to 100%. Further, the viability at 24 h, 1 ug/ml in data set [2] was 100%. For the same compound, the viability at 24 h, 0.1 ug/ml in data set [3] amounted to 94%. Besides, the IC50 in the data set with Plasmodium falciparum was > 50 µg/mL. The viability at 24 h, 10 ug/ml in data set [4] worked out at 100%.

Regarding `CC(C)(C)OC(=O)N[C@@H](Cc1ccccc1)[C@H](O)CN1CCN(c2ccccc2)CC1`, the viability at 24 h, 100 ug/ml in data set [1] was determined as 58%. Besides, the viability at 24 h, 1 ug/ml in data set [2] came to 95%. In data set [3], the viability at 24 h, 0.1 ug/ml stood at 100%. Also, in the data set on Plasmodium falciparum, the IC50 was > 50 µg/mL. Besides, in data set [4], the viability at 24 h, 10 ug/ml was determined as 94%.

With `CC(C)(C)OC(=O)N[C@@H](Cc1ccccc1)[C@H](O)CN1CCN(Cc2ccc(N)cc2)CC1`, the viability at 24 h, 100 ug/ml in data set [1] turned out to be 85%. Besides, the viability at 24 h, 1 ug/ml in data set [2] came out at 98%. Also, the viability at 24 h, 0.1 ug/ml in data set [3] turned out to be 100%. The same compound showed an IC50 in the data set with Plasmodium falciparum of 15.8 µg/mL (≈ 34.8 µM). The viability at 24 h, 10 ug/ml in data set [4] stood at 98%.

Turning to `Cc1cccc(C)c1OCC(=O)N[C@@H](Cc1ccccc1)[C@@H](O)C[C@H](Cc1ccccc1)NC(=O)[C@H](C(C)C)N1CCCNC1=O` [LOPINAVIR], the midpoint of inhibition in the data set with Plasmodium falciparum, the IC50, lay at 1.7 µg/mL (≈ 2.7 µM).

For `CC(C)(C)OC(=O)N[C@@H](Cc1ccccc1)[C@H](O)CN1CCN(Cc2ccc3c(c2)OCO3)CC1`, the viability at 24 h, 100 ug/ml in data set [1] worked out at 82%. For the same compound, the viability at 24 h, 1 ug/ml in data set [2] was 98%. Further, the viability at 24 h, 0.1 ug/ml in data set [3] was 100%. This compound displayed an IC50 in the data set on Plasmodium falciparum of 5.1 µg/mL (≈ 10.5 µM). The viability at 24 h, 10 ug/ml in data set [4] was 100%.

On to `CC(C)(C)NC(=O)[C@@H]1C[C@@H]2CCCC[C@@H]2CN1C[C@@H](O)[C@H](Cc1ccccc1)NC(=O)[C@H](CC(N)=O)NC(=O)c1ccc2ccccc2n1` [SAQUINAVIR], for which the IC50 in the data set on Plasmodium falciparum amounted to 7 µg/mL (≈ 10.4 µM).

On to `COc1ccc(CN2CCN(C[C@@H](O)[C@H](Cc3ccccc3)NC(=O)OC(C)(C)C)CC2)cc1OC`, for which, in data set [1], the viability at 24 h, 100 ug/ml was found to be 83%. The viability at 24 h, 1 ug/ml in data set [2] came out at 100%. In addition, in data set [3], the viability at 24 h, 0.1 ug/ml worked out at 100%. This compound also came in with an IC50 in the data set with Plasmodium falciparum of 7 µg/mL (≈ 14 µM). Moreover, the viability at 24 h, 10 ug/ml in data set [4] was 100%.
